# The source made the active and inactive calls. The calls are words filed in the database; no cut-off is given here.
# Key:
# [1] = molecular target: T1, Kappa-type opioid receptor (Homo sapiens, UniProt P41145); assay: Binding affinity to recombinant human KOR transiently expressed in CHOK1 cells measured after 20 mins by TIRF microscopic analysis; type: cell-based
# Outline: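 Saturation binding on CHO-K1 cells transiently expressing human KOR (24 h post-transfection): 20 min incubation at 37 °C with each ligand concentration in complete medium, one wash in HEPES buffer pH 7.3, TIRF imaging. Mean whole-cell intensity (>30 cells per concentration), normalized to highest concentration, fitted by nonlinear regression for Kd; three replicates.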
# [2] = molecular target: T1, Kappa-type opioid receptor; assay: Displacement of [3H]-diprenorphine from recombinant human KOR transiently expressed in HEK293 cell membranes measured after 60 mins
# Outline: (§1)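 Membranes from HEK293T cells transiently transfected with human DOR, KOR or MOR; [3H]diprenorphine final 0.3 nM (DOR, KOR) or 0.2-0.3 nM (MOR) with varying competitor, 60 min at 37 °C in Tris/MgCl2/EDTA buffer pH 7.4. Nonspecific binding with 10 μM naloxone; IC50 by nonlinear regression converted to Ki via Cheng-Prusoff; selectivity as Ki ratio.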
# [3] = molecular target: T1, Kappa-type opioid receptor; assay: Inverse agonist activity at recombinant human KOR transiently expressed in HEK293T cells co-expressing G-alphaqi assessed as reduction in dynorphin A-stimulated inositol phosphate accumulation measured after 180 mins by HTRF assay; type: functional, cell-based
# [4] = species: Homo sapiens; assay: Selectivity ratio of Ki for displacement of [3H]-diprenorphine from recombinant human DOR transiently expressed in HEK293 cell membranes to Ki for displacement of [3H]-diprenorphine from recombinant human KOR transiently expressed in HEK293 cell membranes; outline: as §1
# [5] = molecular target: T1, Kappa-type opioid receptor; assay: Partial agonist activity at EA-tagged beta-arrestin2 fused KOR (unknown origin) stably expressed in HEK293 cells assessed as induction of beta-arrestin2 recruitment measured after 300 mins by chemiluminescence assay; type: cell-based
# Outline: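 PathHunter: HEK-293 cells stably expressing EA-tagged β-arrestin-2, transiently transfected with ProLink-tagged KOR-PK2; plated after 24 h, held a further 24 h at 37 °C. Compounds 1 pM to 10 μM final, 300 min at 37 °C, then detection mix 60 min at room temperature; chemiluminescence normalized to basal and dynorphin A maximum, nonlinear regression.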
# [6] = molecular target: Mu-type opioid receptor (Homo sapiens, UniProt P35372); assay: Displacement of [3H]-diprenorphine from recombinant human MOR transiently expressed in HEK293 cell membranes measured after 60 mins; outline: as §1
# [7] = molecular target: T1, Kappa-type opioid receptor; assay: Binding affinity to recombinant human KOR expressed in CHOK1 cells assessed as time of KOR colocalization in cell surface at 10 nM by single molecule microscopic analysis; type: cell-based
# Outline: (§2)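 Human KOR transiently expressed in CHO-K1 cells, labelled 4 h post-transfection with Cy5 probe (10 nM) and Cy3 probe (100 nM), rapid wash, TIRF single-molecule imaging at 20 °C in HEPES buffer pH 7.3. Particles tracked automatically; observed co-localization durations deconvolved (Lucy-Richardson) against a CD86-SNAP (SiR-labelled) non-interacting control.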
# [8] = species: Homo sapiens; assay: Selectivity ratio of Ki for displacement of [3H]-diprenorphine from recombinant human MOR transiently expressed in HEK293 cell membranes to Ki for displacement of [3H]-diprenorphine from recombinant human KOR transiently expressed in HEK293 cell membranes; outline: as §1
# [9] = molecular target: Delta-type opioid receptor (Homo sapiens, UniProt P41143); assay: Displacement of [3H]-diprenorphine from recombinant human DOR transiently expressed in HEK293 cell membranes measured after 60 mins; outline: as §1
# [10] = molecular target: T1, Kappa-type opioid receptor; assay: Binding affinity to recombinant human KOR transiently expressed in CHOK1 cells at 50 nM measured 20 mins post compound washout by TIRF microscopic analysis relative to control; type: cell-based
# Outline: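 CHO-K1 cells transiently expressing human KOR, 24 h post-transfection; incubated 20 min at 37 °C with 50 nM fluorescent ligand in complete medium, then washed on-stage with fresh imaging buffer. TIRF images of the same cell taken every minute over 20 min; cell ROI intensity compared with pre-wash image, bleaching control included; triplicate experiments.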
# [11] = molecular target: T1, Kappa-type opioid receptor; assay: Binding affinity to recombinant human KOR expressed in CHOK1 cells assessed as compound-coupled receptor mobility by measuring distribution in super diffusion phase at 100 nM measured after 20 mins by TIRF-SMM based TA-MSD analysis; type: cell-based
# Outline: (§3)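 Wild-type human KOR transiently transfected into CHO-K1 cells (Lipofectamine 2000); labelled 4 h post-transfection with probe at 100 nM for 20 min, washed in HEPES imaging buffer pH 7.3 and imaged by TIRF at 20 °C. Trajectories from automated particle tracking; time-averaged MSD of individual trajectories fitted to obtain diffusion coefficient and assign motion class.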
# [12] = molecular target: T1, Kappa-type opioid receptor; assay: Binding affinity to recombinant human KOR expressed in CHOK1 cells assessed as time of KOR colocalization in cell surface at 100 nM by single molecule microscopic analysis; type: cell-based; outline: as §2
# [13] = molecular target: T1, Kappa-type opioid receptor; assay: Binding affinity to recombinant human KOR expressed in CHOK1 cells assessed as compound-coupled receptor mobility by measuring distribution in normal diffusion phase at 100 nM measured after 20 mins by TIRF-SMM based TA-MSD analysis; type: cell-based; outline: as §3
# [14] = molecular target: T1, Kappa-type opioid receptor; assay: Binding affinity to recombinant human KOR expressed in CHOK1 cells assessed as compound-coupled receptor mobility by measuring distribution in immobile phase at 100 nM measured after 20 mins by TIRF-SMM based TA-MSD analysis; type: cell-based; outline: as §3
# [15] = molecular target: T1, Kappa-type opioid receptor; assay: Binding affinity to recombinant human KOR expressed in CHOK1 cells assessed as compound-coupled receptor mobility by measuring distribution in sub-diffusion phase at 100 nM measured after 20 mins by TIRF-SMM based TA-MSD analysis; type: cell-based; outline: as §3
# Sequence of Delta-type opioid receptor (P41143 whole entry): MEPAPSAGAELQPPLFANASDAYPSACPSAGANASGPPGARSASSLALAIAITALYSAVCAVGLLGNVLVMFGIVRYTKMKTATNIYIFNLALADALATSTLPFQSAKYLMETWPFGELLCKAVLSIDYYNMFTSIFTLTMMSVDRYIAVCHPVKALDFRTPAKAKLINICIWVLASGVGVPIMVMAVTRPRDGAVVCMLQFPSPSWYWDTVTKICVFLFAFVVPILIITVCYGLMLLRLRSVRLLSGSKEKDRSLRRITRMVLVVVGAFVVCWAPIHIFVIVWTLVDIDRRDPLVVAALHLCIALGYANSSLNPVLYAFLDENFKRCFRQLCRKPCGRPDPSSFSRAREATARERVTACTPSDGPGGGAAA
# Sequence of Mu-type opioid receptor (P35372 whole entry): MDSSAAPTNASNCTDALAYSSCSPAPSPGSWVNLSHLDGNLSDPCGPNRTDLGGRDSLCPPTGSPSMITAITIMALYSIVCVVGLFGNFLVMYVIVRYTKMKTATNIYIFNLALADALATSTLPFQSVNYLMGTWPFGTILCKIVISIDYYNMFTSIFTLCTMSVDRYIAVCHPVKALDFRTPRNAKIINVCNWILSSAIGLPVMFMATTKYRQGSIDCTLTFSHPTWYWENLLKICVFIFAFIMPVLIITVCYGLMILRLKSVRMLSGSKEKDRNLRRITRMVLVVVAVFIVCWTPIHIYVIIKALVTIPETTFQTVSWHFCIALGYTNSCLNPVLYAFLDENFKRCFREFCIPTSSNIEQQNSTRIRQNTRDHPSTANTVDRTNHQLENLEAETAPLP
# T1 sequence (P41145 whole entry): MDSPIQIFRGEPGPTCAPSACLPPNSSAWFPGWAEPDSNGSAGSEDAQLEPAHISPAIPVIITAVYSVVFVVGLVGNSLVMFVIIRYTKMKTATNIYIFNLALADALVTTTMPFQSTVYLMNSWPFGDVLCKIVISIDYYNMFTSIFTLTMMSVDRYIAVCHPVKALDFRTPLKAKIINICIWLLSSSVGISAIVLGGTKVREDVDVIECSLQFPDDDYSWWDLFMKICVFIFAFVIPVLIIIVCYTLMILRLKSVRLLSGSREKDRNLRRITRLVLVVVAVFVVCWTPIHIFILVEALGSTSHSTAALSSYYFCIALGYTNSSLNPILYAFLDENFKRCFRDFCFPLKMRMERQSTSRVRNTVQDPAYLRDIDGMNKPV
SMILES,Kd [1],Ki [2],Activity [3],Ratio Ki [4],Activity [5],Ki [6],TIME [7],Ratio Ki [8],Ki [9],Activity [10],Activity [11],TIME [12],Activity [13],Activity [14],Activity [15]
CN1/C(=C/C=C/C=C/C2=[N+](CCCCCC(=O)NCCCNC(=N)Nc3ccc4[nH]c5c(c4c3)C[C@@]3(O)[C@H]4Cc6ccc(O)c7c6[C@@]3(CCN4CC3CC3)[C@H]5O7)c3ccc(S(=O)(=O)[O-])cc3C2(C)C)C(C)(C)c2cc(S(=O)(=O)O)ccc21,9.5 nM,1.4 nM,Active,28,inactive,40 nM,< 2.78e-05 h,29,39 nM,> 90%,,,,,
CN1/C(=C/C=C/C2=[N+](CCCCCC(=O)NCCCNC(=N)Nc3ccc4[nH]c5c(c4c3)C[C@@]3(O)[C@H]4Cc6ccc(O)c7c6[C@@]3(CCN4CC3CC3)[C@H]5O7)c3ccc(S(=O)(=O)[O-])cc3C2(C)C)C(C)(C)c2cc(S(=O)(=O)O)ccc21,18.8 nM,8.6 nM,Active,4,inactive,380 nM,,44,31 nM,,8%,< 2.78e-05 h,51%,16%,25%
CN1/C(=C/C=C/C2=[N+](CCCCCC(=O)NCC(=O)NCC(=O)NCC(=O)NCC(=O)NCCCNC(=N)Nc3ccc4[nH]c5c(c4c3)C[C@@]3(O)[C@H]4Cc6ccc(O)c7c6[C@@]3(CCN4CC3CC3)[C@H]5O7)c3ccc(S(=O)(=O)[O-])cc3C2(C)C)C(C)(C)c2cc(S(=O)(=O)O)ccc21,,3.2 nM,inactive,88,inactive,110 nM,,34,280 nM,,,,,,
CN1/C(=C/C=C/C=C/C2=[N+](CCCCCC(=O)NCC(=O)NCC(=O)NCC(=O)NCC(=O)NCCCNC(=N)Nc3ccc4[nH]c5c(c4c3)C[C@@]3(O)[C@H]4Cc6ccc(O)c7c6[C@@]3(CCN4CC3CC3)[C@H]5O7)c3ccc(S(=O)(=O)[O-])cc3C2(C)C)C(C)(C)c2cc(S(=O)(=O)O)ccc21,4.8 nM,1.8 nM,inactive,107,inactive,133 nM,,74,193 nM,> 90%,,,,,
CN1/C(=C/C=C/C=C/C2=[N+](CCCCCC(=O)NCC(=O)NCC(=O)NCCCNC(=N)Nc3ccc4[nH]c5c(c4c3)C[C@@]3(O)[C@H]4Cc6ccc(O)c7c6[C@@]3(CCN4CC3CC3)[C@H]5O7)c3ccc(S(=O)(=O)[O-])cc3C2(C)C)C(C)(C)c2cc(S(=O)(=O)O)ccc21,,1.1 nM,inactive,100,inactive,100 nM,,91,106 nM,> 90%,,,,,
